Laboratory results reported in ChEMBL document CHEMBL1138555, “N-acylated and N,N'-diacylated imidazolidine-2-thione derivatives and N,N'-diacylated tetrahydropyrimidine-2(1H)-thione analogues: synthesis and antiproliferative activity” (Eur J Med Chem, 2009).
pIC50: −log10 of the molar value.

What was measured:
MT4 = assay: Antiproliferative activity against human MT4 cells assessed as reduction of growth by MTT assay; assay type: functional, cell-based
In short: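 MT-4 lymphoblastoid T cells (ATCC) in RPMI 1640 with 10% FCS, penicillin/streptomycin, checked for mycoplasma. 1 × 10⁴ mock-infected cells per well with serial dilutions from a 100 mM DMSO stock. Incubated 4 days at 37 °C, viable cells counted by MTT. IC50 versus untreated controls by linear regression. Mean of three separate experiments.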

HCT-116 = assay: Growth inhibition of human HCT116 cells after 48 hrs by sulforhodamine B assay; assay type: functional; conditions: HCT-116, 48 h
In short: (§1)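 NCI screen panel. Five 10-fold concentrations from 10^-4 to 10^-8 M. Exposure for the last 48 h of a 72 h incubation. Growth estimated by sulforhodamine B protein assay. GI50 is the concentration giving 50% growth inhibition. Where that level was not reached or was exceeded, the value is given as above or below the highest or lowest concentration tested.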

UACC-62 = assay: Growth inhibition of human UACC62 cells after 48 hrs by sulforhodamine B assay; assay type: functional; conditions: UACC-62, 48 h
In short: (§2)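 NCI in vitro panel screen. Compounds tested at five 10-fold dilutions, 10^-4 to 10^-8 M. Cells in 96-well plates were exposed for the last 48 h of a 72 h incubation. Viability/growth was read by sulforhodamine B protein assay. GI50 is the concentration giving 50% growth inhibition. Values beyond the tested range are reported as greater or less than the maximum or minimum concentration.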

MOLT-4 = assay: Growth inhibition of human MOLT4 cells after 48 hrs by sulforhodamine B assay; assay type: functional; conditions: MOLT-4, 48 h; in short: as §1
HL-60(TB) = assay: Growth inhibition of human HL-60(TB) cells after 48 hrs by sulforhodamine B assay; assay type: functional; conditions: HL-60, 48 h
In short: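 NCI 60-cell-line screen protocol: cells exposed to compound at five 10-fold dilutions from 10^-4 to 10^-8 M for the last 48 h of a 72 h incubation. Sulforhodamine B protein assay estimated viability/growth. GI50 (50% growth inhibition) derived; where not reached or exceeded, reported as greater or less than the highest or lowest concentration tested.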

HT-29 = assay: Growth inhibition of human HT-29 cells after 48 hrs by sulforhodamine B assay; assay type: functional; conditions: HT-29, 48 h; in short: as §1
K562 = assay: Growth inhibition of human K562 cells after 48 hrs by sulforhodamine B assay; assay type: functional; conditions: K562, 48 h; in short: as §1
COLO 205 = assay: Growth inhibition of human COLO205 cells after 48 hrs by sulforhodamine B assay; assay type: functional; conditions: COLO 205, 48 h; in short: as §1
U-251 = assay: Growth inhibition of human U251 cells after 48 hrs by sulforhodamine B assay; assay type: functional; conditions: U-251, 48 h; in short: as §2
SK-MEL-5 = assay: Growth inhibition of human SK-MEL-5 cells after 48 hrs by sulforhodamine B assay; assay type: functional; conditions: SK-MEL-5, 48 h; in short: as §1
SNB-19 = assay: Growth inhibition of human SNB19 cells after 48 hrs by sulforhodamine B assay; assay type: functional; conditions: SNB-19, 48 h; in short: as §2
CAKI-1 = assay: Growth inhibition of human Caki1 cells after 48 hrs by sulforhodamine B assay; assay type: functional; conditions: CAKI-1, 48 h; in short: as §1
SF-268 = assay: Growth inhibition of human SF268 cells after 48 hrs by sulforhodamine B assay; assay type: functional; conditions: SF-268, 48 h; in short: as §1
IGROV-1 = assay: Growth inhibition of human IGROV1 cells after 48 hrs by sulforhodamine B assay; assay type: functional; conditions: IGROV-1, 48 h; in short: as §1
NCI/ADR-RES = assay: Growth inhibition of human NCI/ADR-RES cells after 48 hrs by sulforhodamine B assay; assay type: functional; in short: as §1
PC-3 = assay: Growth inhibition of human PC3 cells after 48 hrs by sulforhodamine B assay; assay type: functional; conditions: PC-3, 48 h; in short: as §1
Malme-3M = assay: Growth inhibition of human MALME-3M cells after 48 hrs by sulforhodamine B assay; assay type: functional; in short: as §1
RXF 393 = assay: Growth inhibition of human RXF393 cells after 48 hrs by sulforhodamine B assay; assay type: functional; conditions: RXF 393, 48 h; in short: as §1
M14 = assay: Growth inhibition of human M14 cells after 48 hrs by sulforhodamine B assay; assay type: functional; conditions: M14, 48 h; in short: as §1
LOX IMVI = assay: Growth inhibition of human LOXIMVI cells after 48 hrs by sulforhodamine B assay; assay type: functional; in short: as §1
SK-OV-3 = assay: Growth inhibition of human SKOV3 cells after 48 hrs by sulforhodamine B assay; assay type: functional; conditions: SK-OV-3, 48 h; in short: as §1
SW-620 = assay: Growth inhibition of human SW620 cells after 48 hrs by sulforhodamine B assay; assay type: functional; conditions: SW-620, 48 h; in short: as §2
A549 = assay: Growth inhibition of human A549 cells after 48 hrs by sulforhodamine B assay; assay type: functional; conditions: A549, 48 h; in short: as §1
OVCAR-8 = assay: Growth inhibition of human OVCAR8 cells after 48 hrs by sulforhodamine B assay; assay type: functional; conditions: OVCAR-8, 48 h; in short: as §1
EKVX = assay: Growth inhibition of human EKVX cells after 48 hrs by sulforhodamine B assay; assay type: functional; in short: as §1
HCT-15 = assay: Growth inhibition of human HCT15 cells after 48 hrs by sulforhodamine B assay; assay type: functional; conditions: HCT-15, 48 h; in short: as §1
HOP-62 = assay: Growth inhibition of human HOP62 cells after 48 hrs by sulforhodamine B assay; assay type: functional; conditions: HOP-62, 48 h; in short: as §1
NCI-H460 = assay: Growth inhibition of human NCI-H460 cells after 48 hrs by sulforhodamine B assay; assay type: functional; conditions: NCI-H460, 48 h; in short: as §1
SF-295 = assay: Growth inhibition of human SF295 cells after 48 hrs by sulforhodamine B assay; assay type: functional; conditions: SF-295, 48 h; in short: as §1
NCI-H23 = assay: Growth inhibition of human NCI-H23 cells after 48 hrs by sulforhodamine B assay; assay type: functional; conditions: NCI-H23, 48 h; in short: as §1
T47D = assay: Growth inhibition of human T47D cells after 48 hrs by sulforhodamine B assay; assay type: functional; in short: as §2
SK-MEL-2 = assay: Growth inhibition of human SK-MEL-2 cells after 48 hrs by sulforhodamine B assay; assay type: functional; conditions: SK-MEL-2, 48 h; in short: as §1
SN12C = assay: Growth inhibition of human SN12C cells after 48 hrs by sulforhodamine B assay; assay type: functional; in short: as §2
BT-549 = assay: Growth inhibition of human BT549 cells after 48 hrs by sulforhodamine B assay; assay type: functional; conditions: BT-549, 48 h; in short: as §1
OVCAR-3 = assay: Growth inhibition of human OVCAR-3 cells after 48 hrs by sulforhodamine B assay; assay type: functional; conditions: OVCAR-3, 48 h; in short: as §1
UACC-257 = assay: Growth inhibition of human UACC257 cells after 48 hrs by sulforhodamine B assay; assay type: functional; conditions: UACC-257, 48 h; in short: as §2
ACHN = assay: Growth inhibition of human ACHN cells after 48 hrs by sulforhodamine B assay; assay type: functional; in short: as §1
UO-31 = assay: Growth inhibition of human UO31 cells after 48 hrs by sulforhodamine B assay; assay type: functional; conditions: UO-31, 48 h; in short: as §2
SNB-75 = assay: Growth inhibition of human SNB75 cells after 48 hrs by sulforhodamine B assay; assay type: functional; conditions: SNB-75, 48 h; in short: as §2
KM12 = assay: Growth inhibition of human KM12 cells after 48 hrs by sulforhodamine B assay; assay type: functional; conditions: KM12, 48 h; in short: as §1
HOP-92 = assay: Growth inhibition of human HOP92 cells after 48 hrs by sulforhodamine B assay; assay type: functional; conditions: HOP-92, 48 h; in short: as §1
[1] = Growth inhibition of human […] cells after 48 hrs by sulforhodamine B assay; assay type: functional; in short: as §1
OVCAR-4 = assay: Growth inhibition of human OVCAR4 cells after 48 hrs by sulforhodamine B assay; assay type: functional; conditions: OVCAR-4, 48 h; in short: as §1
SK-MEL-28 = assay: Growth inhibition of human SK-MEL-28 cells after 48 hrs by sulforhodamine B assay; assay type: functional; conditions: SK-MEL-28, 48 h; in short: as §1
MDA-MB-435 = assay: Growth inhibition of human MDA-MB-435 cells after 48 hrs by sulforhodamine B assay; assay type: functional; conditions: MDA-MB-435, 48 h; in short: as §1
TK-10 = assay: Growth inhibition of human TK10 cells after 48 hrs by sulforhodamine B assay; assay type: functional; conditions: TK-10, 48 h; in short: as §2
786-0 = assay: Growth inhibition of human 786-0 cells after 48 hrs by sulforhodamine B assay; assay type: functional; conditions: 786-0, 48 h; in short: as §1
NCI-H322M = assay: Growth inhibition of human NCI-H322M cells after 48 hrs by sulforhodamine B assay; assay type: functional; in short: as §1
MDA-MB-231 = assay: Growth inhibition of human MDA-MB-231 cells after 48 hrs by sulforhodamine B assay; assay type: functional; conditions: MDA-MB-231, 48 h; in short: as §1

## O=C(c1ccccc1)N1CCCN(C(=O)c2ccccc2)C1=S
MT4
  pIC50: < 4.00

## O=C(c1ccc(Cl)cc1)N1CCN(C(=O)c2ccc(Cl)cc2)C1=S
MT4
  pIC50: 5.00

## COc1ccc(C(=O)N2CCN(C(=O)c3ccc(OC)cc3)C2=S)cc1
MT4
  pIC50: < 4.00

## O=C(c1cccc(Cl)c1)N1CCN(C(=O)c2cccc(Cl)c2)C1=S
MT4
  pIC50: 4.46

## O=C(c1cccs1)N1CCCN(C(=O)c2cccs2)C1=S
MT4
  pIC50: < 4.00

## COC(=O)/C(=C\N1CCN(C(=O)c2ccco2)C1=S)C(C)=O
HCT-116
  GI50: 7.4 µM
UACC-62
  GI50: 11.5 µM
MOLT-4
  GI50: 20.8 µM
HL-60(TB)
  GI50: 7.5 µM
HT-29
  GI50: 15.8 µM
K562
  GI50: 10.2 µM
COLO 205
  GI50: 12.6 µM
U-251
  GI50: 5.5 µM
SK-MEL-5
  GI50: 5.3 µM
SNB-19
  GI50: 41.7 µM
CAKI-1
  GI50: 2.8 µM
SF-268
  GI50: 5.8 µM
IGROV-1
  GI50: 10.4 µM
NCI/ADR-RES
  GI50: 22.2 µM
PC-3
  GI50: 18.1 µM
Malme-3M
  GI50: 5.6 µM
RXF 393
  GI50: 4.4 µM
M14
  GI50: 10.7 µM
LOX IMVI
  GI50: 1.6 µM
SK-OV-3
  GI50: 31.3 µM
SW-620
  GI50: 3.9 µM
A549
  GI50: 19.3 µM
OVCAR-8
  GI50: 27.8 µM
EKVX
  GI50: 2.6 µM
HCT-15
  GI50: 2.2 µM
HOP-62
  GI50: 20.6 µM
NCI-H460
  GI50: 2.3 µM
SF-295
  GI50: 18.6 µM
NCI-H23
  GI50: 12.2 µM
T47D
  GI50: 6 µM
SK-MEL-2
  GI50: 15.2 µM
SN12C
  GI50: 5.9 µM
BT-549
  GI50: 3.5 µM
OVCAR-3
  GI50: 2.7 µM
UACC-257
  GI50: 17.2 µM
ACHN
  GI50: 4.1 µM
UO-31
  GI50: 13.5 µM
SNB-75
  GI50: 21 µM
KM12
  GI50: 3 µM
HOP-92
  GI50: 20.8 µM
[1]
  GI50: 5.5 µM
OVCAR-4
  GI50: 17.4 µM
SK-MEL-28
  GI50: 9.1 µM
MDA-MB-435
  GI50: 4.5 µM
MT4
  pIC50: 5.15
TK-10
  GI50: 3.5 µM
786-0
  GI50: 11.2 µM
NCI-H322M
  GI50: 12.4 µM
MDA-MB-231
  GI50: 9 µM

## O=C(c1cccc2ccccc12)N1CCN(C(=O)c2cccc3ccccc23)C1=S
MT4
  pIC50: 4.89

## CCOC(=O)/C(=C/N1CCN(C(=O)c2ccco2)C1=O)C(=O)c1ccccc1
MT4
  pIC50: 4.37
